Experiments:
HepG2 = test: Cytotoxicity against human HepG2 after 72 hrs by MTT assay; type: functional, cell-based; conditions: HepG2, 72 h
Method in brief: (§1)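 Cells seeded at 3.5 × 10⁴ cells/mL and pre-incubated 24 h at 37 °C, 5% CO₂; compounds diluted in DMSO and added for a further 72 h, with DMSO (final 0.5%) as control. Surviving cells measured by MTT, OD read at 492/620 nm; IC50 as mean of triplicate experiments.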

SK-OV-3 = test: Cytotoxicity against human SKOV3 cells after 72 hrs by MTT assay; type: functional, cell-based; conditions: SK-OV-3, 72 h; method in brief: as §1
PC-3 = test: Cytotoxicity against human PC3 cells after 72 hrs by MTT assay; type: functional, cell-based; conditions: PC-3, 72 h; method in brief: as §1
HCT-116 = test: Cytotoxicity against human HCT116 cells after 72 hrs by MTT assay; type: functional, cell-based; conditions: HCT-116, 72 h; method in brief: as §1
[1] = Cytotoxicity against human U87MG cells after 72 hrs by MTT assay; type: functional, cell-based, U-87MG ATCC; conditions: U-87 MG; method in brief: as §1
CCRF S-180 [2] = test: Antitumor activity against mouse S180 cells xenografted in ip dosed ICR mouse assessed as tumor growth suppression administered qd for 7 days measured on day 8; type: functional, organism-based
Method in brief: (§2)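 S-180 sarcoma cells implanted in ICR mice (2.5 × 10⁶ or 3 × 10⁶ cells/animal, depending on batch); ten animals per group, allocated by body weight. Dosed intraperitoneally once daily for seven consecutive days in 0.9% physiological saline; saline-only model group and amonafide 30 mg/kg positive control. Body weights recorded every two days; tumours excised and weighed 24 h after last injection; suppression relative to control group.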

CCRF S-180 [3] = test: Antitumor activity against mouse S180 cells xenografted in ICR mouse assessed as tumor growth suppression at 60 mg/kg, ip qd for 7 days measured on day 8 relative to control; type: functional; conditions: route intraperitoneal; method in brief: as §2
CCRF S-180 [4] = test: Antitumor activity against mouse S180 cells xenografted in ICR mouse assessed as tumor growth suppression at 45 mg/kg, ip qd for 7 days measured on day 8 relative to control; type: functional; conditions: route intraperitoneal; method in brief: as §2
CCRF S-180 [5] = test: Antitumor activity against mouse S180 cells xenografted in ICR mouse assessed as tumor growth suppression at 30 mg/kg, ip qd for 7 days measured on day 8 relative to control; type: functional; conditions: route intraperitoneal; method in brief: as §2
[6] = Cytotoxicity against human L02 cells after 72 hrs by MTT assay; type: cell-based; conditions: L02, 72 h; method in brief: as §1
[7] = Cytotoxicity against human HK2 cells after 72 hrs by MTT assay; type: cell-based; conditions: HK-2, 72 h; method in brief: as §1
Mus musculus = test: Toxicity in mouse S180 cells xenografted ICR mouse assessed as mortality at 15 to 30 mg/kg, ip qd for 7 days; type: organism-based, CCRF S-180; parameters: dose 15-30 mg/kg, route intraperitoneal; conditions: in vivo, 168 h
Method in brief: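 S-180 sarcoma cells implanted into ICR mice (3 × 10⁶ cells/animal for this batch), ten animals per group allocated by weight. Drug dissolved in 0.9% saline (stock 0.75–3 mg/mL) and given intraperitoneally once daily for seven consecutive days at 7.5, 15 or 30 mg/kg; saline-only model group. Body weight recorded every two days; tumors excised and weighed 24 h after last injection.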

CCRF S-180 [8] = test: Antitumor activity against mouse S180 cells xenografted in ICR mouse assessed as tumor growth suppression at 7.5 mg/kg, ip qd for 7 days measured on day 8; type: functional; conditions: route intraperitoneal; method in brief: as §2

SMILES	IC50 (HepG2) [nM]	IC50 (SK-OV-3) [nM]	IC50 (PC-3) [µM]	IC50 (HCT-116) [nM]	IC50 [1] [nM]	Activity (CCRF S-180 [2])	Activity (CCRF S-180 [3]) [%]	Activity (CCRF S-180 [4]) [%]	Activity (CCRF S-180 [5]) [%]	IC50 [6] [µM]	IC50 [7] [µM]	Activity (Mus musculus)	Activity (CCRF S-180 [8]) [%]
CN(C)CCN1C(=O)c2cccc3cc(Nc4ccc([N+](=O)[O-])cc4)cc(c23)C1=O	410	1320	0.41	620	620								
CN(C)CCCN1C(=O)c2cccc3c2c(cc2nnn(C)c23)C1=O	970	2000	3.21	1350	1140								
CN(C)CCCN1C(=O)c2cccc3c2c(cc2nnn(CCN(C)C)c23)C1=O	780	640	3.28	390	370								
CCCCn1nnc2cc3c4c(cccc4c21)C(=O)N(CCCN(C)C)C3=O	5770	8930	15.5	6340	6320								
Cn1nnc2cc3c4c(cccc4c21)C(=O)N(CC[N+](C)(C)[O-])C3=O	> 10000	> 10000	> 10	> 10000	> 10000	Dose-dependent effect	62.74	46.18	4.83	142	108		
CN(C)CCN1C(=O)c2cccc3c2c(cc2nnn(CCO)c23)C1=O	1070	2530	4.29	1420	1220								
CN(C)CCN1C(=O)c2cccc3c2c(cc2nnn(CCN(C)C)c23)C1=O	170	350	0.73	190	130								
CCCCn1nnc2cc3c4c(cccc4c21)C(=O)N(CCN(C)C)C3=O	1010	2550	4.77	1820	1460								
CN(C)CCCN1C(=O)c2cccc3c2c(cc2nnn(CCCN(C)C)c23)C1=O	290	460	1.2	350	300								
COc1ccc(Nc2cc3c4c(cccc4c2)C(=O)N(CCN(C)C)C3=O)cc1	900	2340	1.62	1240	2520								
CN(C)CCN1C(=O)c2cccc3cc(N)cc(c23)C1=O [AMONAFIDE]	1410	8830	8.05	4550	2800								
CN(C)CCCn1nnc2cc3c4c(cccc4c21)C(=O)N(CCN(C)C)C3=O	180	400	0.71	150	140								
CN(C)CCN1C(=O)c2cccc3c2c(cc2nnn(C)c23)C1=O	680	1170	1.58	650	450					1.77	0.99	Toxic	26.25
CN(C)CCCN1C(=O)c2cccc3c2c(cc2nnn(CCO)c23)C1=O	5210	9640	25	7730	4310								
